From ChEMBL document CHEMBL1153864, “Phase transfer catalyzed synthesis of bis-quinolines: antileishmanial activity in experimental visceral leishmaniasis and in vitro antibacterial evaluation” (Eur J Med Chem, 2009)
Converted amounts (≈) assume the structure as drawn. The source made the active and inactive calls. The calls are words filed in the database; no cut-off is given here.

Tests used:
[1] = test system: Vibrio cholerae; assay: Antibacterial activity against Vibrio cholerae 569B at 10 ug/ml after 24 hrs by agar dilution method; assay type: functional, organism-based
[2] = test system: Staphylococcus aureus; assay: Antibacterial activity against Staphylococcus aureus ML145 at 50 ug/ml after 24 hrs by agar dilution method; assay type: functional; details: ML145, 24 h
How it was run: (§1)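 Agar dilution MIC. Compound dissolved in sterile 0.2% DMSO, diluted in distilled water and mixed into molten nutrient agar (pH 7.2–7.4) at 5, 10, 25, 50; plate with 0.2% DMSO as control. Gram-positives grown 18 h in nutrient broth, Gram-negatives in peptone water. Stationary-phase suspension set to 0.5 McFarland, diluted 1:100, spot-inoculated at about 10^5 CFU per loopful. Plates held 24 h at 37 °C (up to 72 h if needed). MIC is the lowest level with no growth.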

[3] = test system: Macrophage; assay: Induction of nitric oxide production in Leishmania donovani MHOM/IN/1983/AG83 infected golden Syrian hamster peritoneal macrophages; assay type: functional, cell-based; details: Mesocricetus auratus
[4] = test system: Staphylococcus aureus; assay: Antibacterial activity against Staphylococcus aureus ML6 at 25 ug/ml after 24 hrs by agar dilution method; assay type: functional; details: ML6, 24 h; how it was run: as §1
[5] = test system: Leishmania donovani; assay: Antileishmanial activity against Leishmania donovani MHOM/IN/1983/AG83 promastigotes infected BALB/c mouse assessed as spleen weight at 5.5 mg/kg, ip administered two times per week for 4 weeks; assay type: functional; details: route intraperitoneal
How it was run: (§2)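 BALB/c mice (4-6 weeks) were infected iv with 2 × 10^7 freshly transformed promastigotes. One month later, groups were dosed ip in 0.2% Tween 80 in PBS (0.02 M), twice weekly for one month (8 doses); controls got vehicle only. Mice were killed one month post-treatment and spleen and liver were weighed. Parasite load came from Giemsa impression smears as organ weight (mg) × amastigotes per cell nucleus × 2 × 10^5. Values are mean ± S.E. of 5 mice; unpaired t-test.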

[6] = test system: Staphylococcus aureus; assay: Antibacterial activity against Staphylococcus aureus ML145 at 10 ug/ml after 24 hrs by agar dilution method; assay type: functional; details: ML145, 24 h; how it was run: as §1
[7] = test system: Bacillus licheniformis; assay: Antibacterial activity against […] Bacillus licheniformis NCTC 10341 at 10 ug/ml after 24 hrs by agar dilution method; assay type: functional, organism-based; how it was run: as §1
[8] = test system: Pseudomonas aeruginosa; assay: Antibacterial activity against Pseudomonas aeruginosa ATCC 27853 after 24 hrs by agar dilution method; assay type: functional; details: ATCC 27853, 24 h; how it was run: as §1
[9] = test system: Escherichia coli; assay: Antibacterial activity against Escherichia coli K-12 Row at 10 ug/ml after 24 hrs by agar dilution method; assay type: functional, organism-based; how it was run: as §1
[10] = test system: Leishmania donovani; assay: Antileishmanial activity against Leishmania donovani MHOM/IN/1983/AG83 promastigotes infected BALB/c mouse assessed as liver weight at 12.5 mg/kg, ip administered two times per week for 4 weeks; assay type: functional; details: route intraperitoneal; how it was run: as §2
[11] = test system: Vibrio cholerae; assay: Antibacterial activity against Vibrio cholerae 582 at 10 ug/ml after 24 hrs by agar dilution method; assay type: functional; details: Vibrio cholerae, 582, 24 h
[12] = test system: Mus musculus; assay: Toxicity in BALB/c mouse assessed as effect on serum glutamate pyruvate transaminase levels at 5.5 mg/kg, ip administered two times per week for 4 weeks; assay type: organism-based; parameters: dose 5.5 mg/kg, route intraperitoneal; details: in vivo, 672 h
How it was run: (§3)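 Normal BALB/c mice were dosed ip twice per week for 4 weeks. Blood was collected one month after treatment, and serum SGPT and SGOT (IU/l) and blood urea (mg/dl) were measured with commercial kits and compared with untreated normal mice.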

[13] = test system: Proteus mirabilis; assay: Antibacterial activity against Proteus mirabilis 7 at 5 ug/ml after 24 hrs by agar dilution method; assay type: functional, organism-based; how it was run: as §1
[14] = test system: Leishmania donovani; assay: Antileishmanial activity against Leishmania donovani MHOM/IN/1983/AG83 promastigotes assessed as induction of kinetoplast enlargement at 11.5 ug/ml after 2 hrs by transmission electron microscopy; assay type: functional, organism-based
[15] = test system: Mus musculus; assay: Toxicity in BALB/c mouse assessed as effect on blood urea levels at 5.5 mg/kg, ip administered two times per week for 4 weeks; assay type: organism-based; parameters: dose 5.5 mg/kg, route intraperitoneal; details: in vivo, 672 h; how it was run: as §3
[16] = test system: Salmonella typhimurium; assay: Antibacterial activity against Salmonella Typhimurium NCTC 74 at 10 ug/ml after 24 hrs by agar dilution method; assay type: functional, organism-based; details: Salmonella enterica subsp. enterica serovar Typhimurium; how it was run: as §1
[17] = test system: Shigella dysenteriae; assay: Antibacterial activity against Shigella dysenteriae 6 NCTC 100/54 at 5 ug/ml after 24 hrs by agar dilution method; assay type: functional, organism-based
[18] = test system: Staphylococcus aureus; assay: Antibacterial activity against Staphylococcus aureus ML145 ug/ml after 24 hrs by agar dilution method; assay type: functional; details: ML145, 24 h; how it was run: as §1
[19] = test system: Escherichia coli; assay: Antibacterial activity against Escherichia coli ATCC 25938 after 24 hrs by agar dilution method; assay type: functional; details: ATCC 25938, 24 h; how it was run: as §1
[20] = test system: Leishmania donovani; assay: Antileishmanial activity against Leishmania donovani MHOM/IN/1983/AG83 amastigotes by Giemsa staining; assay type: functional, organism-based
How it was run: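 Peritoneal macrophages from thioglycolate-elicited exudate (~2×10^6/ml), adhered overnight on coverslips in RPMI-1640 + 10% FBS at 37 °C, 5% CO2. Infected 6 h with stationary-phase AG83 promastigotes (2×10^7/ml), washed, then exposed 24 h to 0.5, 1, 3, 5, 10 compound. Methanol-fixed, Giemsa-stained; amastigotes per 200 macrophages counted against untreated controls.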

[21] = test system: Shigella dysenteriae; assay: Antibacterial activity against Shigella dysenteriae 7 NCTC 519/66 at 25 ug/ml after 24 hrs by agar dilution method; assay type: functional; details: 7 NCTC 519/66, 24 h
[22] = test system: Escherichia coli; assay: Antibacterial activity against Escherichia coli K-12 Row at 5 ug/ml after 24 hrs by agar dilution method; assay type: functional, organism-based; how it was run: as §1
[23] = test system: Staphylococcus aureus; assay: Antibacterial activity against Staphylococcus aureus ML6 at 5 ug/ml after 24 hrs by agar dilution method; assay type: functional, organism-based; how it was run: as §1
[24] = test system: Pseudomonas aeruginosa; assay: Antibacterial activity against Pseudomonas aeruginosa ATCC 27853 at 50 ug/ml after 24 hrs by agar dilution method; assay type: functional; details: ATCC 27853, 24 h; how it was run: as §1
[25] = test system: Shigella dysenteriae; assay: Antibacterial activity against Shigella dysenteriae 7 NCTC 519/66 at 50 ug/ml after 24 hrs by agar dilution method; assay type: functional; details: 7 NCTC 519/66, 24 h
[26] = Down regulation of IL6 release Leishmania donovani MHOM/IN/1983/AG83 infected interferon gamma-stimulated golden Syrian hamster peritoneal macrophages; assay type: functional, cell-based; details: Mesocricetus auratus; Macrophage
[27] = test system: Staphylococcus aureus; assay: Antibacterial activity against Staphylococcus aureus ML6 at 50 ug/ml after 24 hrs by agar dilution method; assay type: functional; details: ML6, 24 h; how it was run: as §1
[28] = test system: Vibrio cholerae; assay: Antibacterial activity against Vibrio cholerae 582 after 24 hrs by agar dilution method; assay type: functional; details: Vibrio cholerae, 582, 24 h
[29] = test system: Leishmania donovani; assay: Antileishmanial activity against Leishmania donovani MHOM/IN/1983/AG83 promastigotes assessed as induction of chromatin condensation at 2 ug/ml after 2 hrs by transmission electron microscopy; assay type: functional, organism-based
[30] = test system: Proteus mirabilis; assay: Antibacterial activity against Proteus mirabilis 7 at 50 ug/ml after 24 hrs by agar dilution method; assay type: functional; details: Proteus mirabilis, 7, 24 h; how it was run: as §1
[31] = test system: Staphylococcus aureus; assay: Antibacterial activity against Staphylococcus aureus ML145 at 25 ug/ml after 24 hrs by agar dilution method; assay type: functional; details: ML145, 24 h; how it was run: as §1

SMILES: Clc1ccc(OCOc2ccc(Cl)c3cccnc23)c2ncccc12
- Activity [1]: inactive
- inhibition at 50 µg/mL [2]: 100%
- Activity [3]: Active
- inhibition at 25 µg/mL [4]: 100%
- Activity [5]: 175 mg
- inhibition at 10 µg/mL [6]: 100%
- Activity [7]: inactive
- MIC [8]: 25 µg/mL (≈ 67.3 µM)
- Activity [9]: inactive
- Activity [10]: 900 mg
- inhibition at 10 µg/mL [11]: 100%
- Activity [12]: Non-toxic
- Activity [13]: inactive
- Activity [14]: Active
- Activity [15]: Non-toxic
- Activity [16]: inactive
- Activity [17]: inactive
- MIC [18]: 5 µg/mL (≈ 13.5 µM)
- MIC [19]: 50 µg/mL (≈ 135 µM)
- IC50 [20]: 2.1 µg/mL (≈ 5.66 µM)
- inhibition at 25 µg/mL [21]: 100%
- Activity [22]: inactive
- Activity [23]: inactive
- inhibition at 50 µg/mL [24]: 100%
- inhibition at 50 µg/mL [25]: 100%
- Activity [26]: Active
- inhibition at 50 µg/mL [27]: 100%
- MIC [28]: 5 µg/mL (≈ 13.5 µM)
- Activity [29]: Active
- inhibition at 50 µg/mL [30]: 100%
- inhibition at 25 µg/mL [31]: 100%
